Assay outcomes deposited in PubChem by several laboratories.
core dimer inh = HCV core protein dimerization inhibition. TR-FRET GST/Flag-core106 dimerization, 1536-well. inhibition, % at 5 µM. 300,000 tested, 0.33% active. AID 1899;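 active = inhibition above the mean of all tested compounds plus 3 SD, set per screening campaign, cut at about 45% in these data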
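test system = GST/Flag-tagged HCV core106 proteins | probe or stimulus = Eu donor and XL665 acceptor anti-tag antibodies | times = compound-protein-antibody incubation 4 h at 22.5 °C | signal = TR-FRET, excitation 340 nm, emission 617 and 671 nm | measure = percent inhibition of core106 dimerization signal | controls = wells lacking GST-core106 and wells with excess unlabelled core106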
NadD block = blocks S. aureus nicotinate mononucleotide adenylyltransferase; purified NadD enzyme, colorimetric absorbance read-out; inhibition, % at 20 µM; 360,000 tested, 0.78% active; AID 602399; in the data active = inhibition above about 26%
ABHD5-PLIN5 inh = inhibitors of human ABHD5-perilipin-5 interaction; Q00G26+Q8WTS1; Split G. princeps luciferase complementation, luminescence, 4 h; inhibition, % at 4 µM; 360,000 tested, 0.78% active;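 active = inhibition above the mean inhibition across every tested compound plus 3 SD, cut at about 22% in these data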;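 note: 0% = DMSO only wells and the 100% control is not disclosed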
Target sequence (Q00G26 whole entry, looked up): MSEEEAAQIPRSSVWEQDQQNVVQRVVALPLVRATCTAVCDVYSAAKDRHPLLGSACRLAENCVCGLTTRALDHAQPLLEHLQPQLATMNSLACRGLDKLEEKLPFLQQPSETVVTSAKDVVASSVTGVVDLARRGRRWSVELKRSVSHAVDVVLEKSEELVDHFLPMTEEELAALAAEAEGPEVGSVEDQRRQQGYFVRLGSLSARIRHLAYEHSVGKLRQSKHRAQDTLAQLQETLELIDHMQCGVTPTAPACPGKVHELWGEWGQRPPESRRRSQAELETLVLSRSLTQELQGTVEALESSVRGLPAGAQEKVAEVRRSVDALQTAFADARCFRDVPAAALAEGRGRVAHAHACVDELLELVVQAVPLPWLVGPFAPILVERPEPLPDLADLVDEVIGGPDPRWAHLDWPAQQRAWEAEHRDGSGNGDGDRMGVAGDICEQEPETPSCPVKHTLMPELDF
Target sequence (Q8WTS1 whole entry, looked up): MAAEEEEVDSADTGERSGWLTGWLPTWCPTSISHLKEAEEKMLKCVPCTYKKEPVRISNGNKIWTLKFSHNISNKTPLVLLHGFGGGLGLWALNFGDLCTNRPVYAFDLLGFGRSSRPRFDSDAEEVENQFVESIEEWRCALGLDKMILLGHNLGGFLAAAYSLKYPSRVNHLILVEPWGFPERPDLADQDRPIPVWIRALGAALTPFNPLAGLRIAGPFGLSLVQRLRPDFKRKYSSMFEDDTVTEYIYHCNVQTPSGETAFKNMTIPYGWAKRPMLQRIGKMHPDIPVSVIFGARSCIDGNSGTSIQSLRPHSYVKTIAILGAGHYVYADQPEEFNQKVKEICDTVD
rCAG RNA binder = binds r(CAG) RNA repeats; 370,000 tested, 1.3% active; inhibition, % at 3 µM; r(CAG) RNA repeat, TO-PRO-1 dye displacement fluorescence;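 active = inhibition above the plate cutoff, the mean of all test compounds on that plate plus 3 SD, cut at about 35% in these data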;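 note: 0% = DMSO alone and 100% = 100 µM mitoxantrone as full dye displacement; higher means more dye released from RNA so lower well fluorescence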
NadD inh conf = confirmation of Staphylococcus aureus NadD inhibitors; shares compounds with NadD block; purified S. aureus NadD, colorimetric enzyme assay; inhibition, % at 20 µM; 2,000 tested, 13% active; in the data active = inhibition mostly above about 42%, no sharp cut-off; inactive = mostly below about 42%
rCAG binder conf = r(CAG) RNA repeat binding, confirmation; shares compounds with rCAG RNA binder; TO-PRO-1 dye displacement fluorescence; inhibition, % at 3 µM; 4,300 tested, 70% active; AID 652065;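 active = inhibition above a per-plate cutoff, the mean inhibition of sample wells plus 3 SD, cut at about 35% in these data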;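 note: loss of TO-PRO-1 fluorescence as compound displaces dye from 1x1 AA loop RNA; 0% = DMSO only wells and 100% = 100 µM mitoxantrone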
dCAG dye counter = counter-screen for rCAG RNA binders: DNA CAG dye complex inhibitors; d(CAG) DNA oligo TO-PRO-1 dye displacement, fluorescence; shares compounds with rCAG RNA binder; inhibition, % at 3 µM; 4,300 tested, 94% active;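 active = inhibition above its plate's cutoff, the mean test-well inhibition plus 3 SD, cut at about 4.8% in these data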;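 note: 0% = DNA dye mix with DMSO and 100% = 100 µM mitoxantrone; hits displace the dye from DNA and so lower well fluorescence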
An asterisk follows results filed as active; nt = no result given. A selection: hits, their analogues and other compounds. The true share with any hit is near 2.6%.

SMILES | core dimer inh | NadD block | ABHD5-PLIN5 inh | rCAG RNA binder | rCAG binder conf | dCAG dye counter | others
Cc1ccc(-c2cc(C(=O)Nc3ccc(S(=O)(=O)Nc4cc(C)on4)cc3)c3ccccc3n2)c(C)c1 | 10 | 43* | -3 | 79* | 82* | 53* | NadD inh conf=65*
CCOC(=O)c1c(-c2ccccc2)csc1NC(=O)/C(C#N)=C\c1ccc(O)c(OC)c1 | nt | 35* | -8 | 49* | 64* | 36* | NadD inh conf=24
CCCC(=O)OC[C@H]1CN(C2CCCC2)S(=O)(=O)c2c(F)cccc2O1 | nt | nt | nt | 0 | nt | nt
Cc1ccc(-c2cc(C(=O)Nc3ccc(S(=O)(=O)Nc4onc(C)c4C)cc3)c3ccccc3n2)cc1 | 21 | 31* | 5 | 87* | 86* | 61* | NadD inh conf=66*
O=C1C(=Cc2cccc(O)c2O)SC(=S)N1CCCN1CCOCC1 | nt | 4 | -25 | 28 | nt | nt
N#Cc1c(SCC(=O)Nc2nc3ccc(Br)cc3s2)sc2c(O)cc(=O)[nH]c12 | -44 | 41* | -5 | 67* | 82* | 51* | NadD inh conf=39
Cc1cccc(OCc2nnc(SCC(=O)O)n2Cc2ccccc2)c1 | 0 | -4 | -1 | 11 | nt | nt
COc1ccc(-c2csc(Nc3ccc(S(=O)(=O)Nc4cc(OC)nc(OC)n4)cc3)n2)cc1 | 18 | 28* | 0 | 90* | 90* | 57* | NadD inh conf=42
c1ccc(-c2cc(-c3nn4c(-c5ccco5)nnc4s3)c3ccccc3n2)cc1 | 38 | 47* | 5 | nt | nt | nt | NadD inh conf=15
O=[N+]([O-])c1cc(Cl)cc(/C=N\Nc2ccccn2)c1O | -20 | 12 | 5 | 7 | nt | nt
COC(=O)[C@]12C[C@H](CC(=O)NCc3cccc4ccccc34)C(=O)N(Cc3cccc4ccccc34)C1=C[C@H](C(C)C)O[C@@H]2C1CC1 | nt | nt | nt | 8 | nt | nt
COc1ccc(/C=N/NC(=O)c2nn(-c3ccccc3)c(=O)c3c(N)scc23)cc1 | 43 | 51* | -42 | 42* | 28 | 18* | NadD inh conf=17
COc1ccc(Cl)cc1C(=O)OCC(=O)Nc1cccnc1Cl | nt | -5 | 1 | -5 | nt | nt
COc1ccc(C)cc1Nc1nc(-c2c[nH]c3ccccc23)cs1 | 12 | 39* | -26 | 37* | 20 | 12* | NadD inh conf=36
COc1ccc(/C=N/NC(=O)c2ccc(Cl)cc2)cc1Cn1cc(Cl)cn1 | 6 | 5 | 3 | 0 | nt | nt
C/C(=N\Nc1nc(-c2cc(C)ccc2C)cs1)c1cc2c(ccc3ccccc32)oc1=O | 61* | 48* | -10 | 47* | 45* | 23* | NadD inh conf=4
CN(C)S(=O)(=O)c1cccc(NC(=S)N/N=C/c2cc(Br)ccc2O)c1 | 5 | 23 | 4 | 46* | 55* | 21*
Cc1cccc2sc(NNC(=O)c3cc(=O)c4ccccc4o3)nc12 | 7 | 45* | -4 | 54* | 78* | 35* | NadD inh conf=60*
COC(=O)C1CCN(C(=O)c2cc(-c3ccco3)nc3ccccc23)CC1 | nt | 32* | 10 | 41* | 28 | 15* | NadD inh conf=56*
CCOc1ccc2nc(SCC(=O)NC(=O)NCc3ccco3)sc2c1 | 13 | 7 | 2 | 5 | nt | nt
Cc1ccc(S(=O)(=O)NCc2ccccc2Br)cc1 | nt | nt | 0 | 0 | nt | nt
O=C(C[C@@H]1C/C=C\CCC(=O)OC[C@@H]2CCCN2C1=O)N[C@@H](CO)Cc1ccccc1 | nt | -4 | 0 | -2 | nt | nt
Cc1ccc(NS(=O)(=O)c2ccc(Cl)c(C(=O)Nc3ccccc3-c3nc4ccccc4[nH]3)c2)cc1C | 29 | 47* | -8 | 47* | 42* | 24* | NadD inh conf=13
Cc1ccc(Nc2nnc(SCC(O)=C(C#N)c3nc4ccccc4[nH]3)s2)c(C)c1 | nt | 31* | -12 | 57* | 45* | 21* | NadD inh conf=60*
COc1cc(NC(=O)C/C(C)=N/NC(=O)C2CCCCC2)c(OC)cc1Cl | -1 | -2 | 8 | 10 | nt | nt
SMILES | core dimer inh | NadD block | ABHD5-PLIN5 inh | rCAG RNA binder | rCAG binder conf | dCAG dye counter | others
C[C@H](O)[C@@H]1CN2CCc3c([nH]c4cccc(-c5ccccc5)c34)[C@@H]2C[C@@H]1N(C)C(=O)c1ccco1 | nt | nt | nt | 9 | nt | nt
Cc1ccc(NC(=O)Cc2sc(C)nc2-c2ccc(C)cc2)cc1 | 0 | -1 | 0 | -4 | nt | nt
CCOC(=O)[C@]12CCCCC/C=C\1N(CCc1ccc(Cl)cc1)C(=O)[C@H]2CC(=O)NCc1ccc(C)o1 | nt | nt | nt | 6 | nt | nt
COC[C@@H]1CCCN1c1ccc2c(c1)O[C@H]1CCN(C1)S2(=O)=O | nt | nt | nt | 0 | nt | nt
O=C(CSc1nnc(-c2ccco2)n1Cc1ccco1)c1ccc([N+](=O)[O-])cc1 | nt | nt | nt | 14 | nt | nt
O=C(/C=C/c1ccc([N+](=O)[O-])cc1)/C=C/c1ccco1 | -24 | 38* | 63* | 47* | 25 | 12* | NadD inh conf=32
O=C(Nc1ccccc1)Nc1nc(-c2ccccc2)cs1 | 1 | -7 | -6 | 43* | 12 | 15*
COc1cccc(C(=O)Nc2nnc(S(=O)(=O)N(C)Cc3ccc(F)cc3)s2)c1 | 23 | 30* | -4 | 70* | 65* | 25* | NadD inh conf=16
C[C@@H]1CN([C@@H](C)CO)C(=O)CCCn2cc(nn2)CO[C@H]1CN(C)C(=O)c1ccncc1 | nt | nt | nt | 1 | nt | nt
Cc1cccc(NS(=O)(=O)c2ccc3c(c2)Cc2cc(S(=O)(=O)Nc4cccc(C)c4C)ccc2-3)c1C | 24 | 36* | -3 | 9 | nt | nt | NadD inh conf=44
C[C@H]1[C@@H]2C[C@@]3(O[C@H](c4ccccn4)N=C3C[C@@H]1c1ccccc1)N(Cc1ccncc1)C2=O | nt | nt | nt | 2 | nt | nt
COc1ccc(CC(=O)NCc2ccccc2F)cc1S(=O)(=O)N1CCOCC1 | nt | -1 | 1 | 2 | nt | nt
N#C/C(=C\c1ccc(N2CCOCC2)o1)C(=O)Nc1ccc(O)cc1 | -40 | -1 | 12 | -88 | nt | nt
CSc1ccc(C(c2c(C(=O)O)[nH]c3ccccc23)c2c(C(=O)O)[nH]c3ccccc23)cc1 | 35 | 37* | 6 | 89* | 82* | 50* | NadD inh conf=48*
Cc1ccc(N=Cc2cc3c(cc2[N+](=O)[O-])OCO3)cc1[N+](=O)[O-] | 19 | 3 | -4 | 39* | 9 | 4.9*
Cc1ccc(/C=C/C(=O)c2c(C)cc(C)[nH]c2=O)cc1 | 3 | 7 | 19 | nt | nt | nt
C=CCN1C(=O)/C(=C/c2ccc(OCC(=O)O)cc2)S/C1=N/c1nccs1 | 7 | 10 | -1 | 56* | 57* | 17*
CSc1nc(SCC(=O)O)c2sc3nc(-c4ccccc4)c4c(c3c2n1)CCC4 | nt | 28* | 8 | 39* | 63* | 38* | NadD inh conf=0
